Source: ChEMBL document CHEMBL3826895, “Pterin-sulfa conjugates as dihydropteroate synthase inhibitors and antibacterial agents” (Bioorg Med Chem Lett, 2016)
In brackets after ≈: the same amount, converted by molar mass.

Tests used:
Escherichia coli [1] = assay: Antibacterial activity against Escherichia coli K-12 in M9 minimal media by turbidometric method; assay type: functional
Escherichia coli [2] = assay: Antibacterial activity against Escherichia coli K-12 in M9 minimal media in presence of folate precursor PABA by turbidometric method; assay type: functional
Escherichia coli [3] = assay: Antibacterial activity against Escherichia coli K-12 in M9 minimal media in presence of methionine by turbidometric method; assay type: functional
Dihydropteroate synthase [4] = target: T1, Dihydropteroate synthase (Bacillus anthracis, UniProt Q81VW8); assay: Inhibition of fluorescein-labeled probe binding to Bacillus anthracis N-terminal His-tagged DHPS incubated for 1 hr in presence of sodium pyrophosphate by fluorescence polarization assay
T1 sequence (Q81VW8 whole entry): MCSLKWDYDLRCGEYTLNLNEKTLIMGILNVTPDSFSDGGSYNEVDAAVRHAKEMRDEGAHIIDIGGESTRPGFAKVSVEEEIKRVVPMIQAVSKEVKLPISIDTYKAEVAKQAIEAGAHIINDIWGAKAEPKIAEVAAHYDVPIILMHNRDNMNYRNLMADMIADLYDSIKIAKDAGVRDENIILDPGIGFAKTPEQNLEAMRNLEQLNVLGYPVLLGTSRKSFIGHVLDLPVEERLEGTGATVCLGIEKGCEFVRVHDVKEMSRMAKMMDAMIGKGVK
In short: (§1)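 Competition binding of test compounds against a probe on B. anthracis DHPS, read by fluorescence polarization as displacement of the probe; run without added pyrophosphate or with 2 mM sodium pyrophosphate, the DHPS reaction byproduct, to confirm site-specific binding; IC50 values derived from probe displacement.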

Dihydropteroate synthase [5] = target: T1, Dihydropteroate synthase; assay: Inhibition of fluorescein-labeled probe binding to Bacillus anthracis N-terminal His-tagged DHPS incubated for 1 hr by fluorescence polarization assay; in short: as §1

Row | SMILES | MIC (Escherichia coli [1]) | MIC (Escherichia coli [2]) | MIC (Escherichia coli [3]) | IC50 (Dihydropteroate synthase [4]) | IC50 (Dihydropteroate synthase [5])
1 | CC(=O)Nc1nc2ncc(CNc3ccc(S(=O)(=O)Nc4ccccn4)cc3)nc2c(=O)[nH]1 | 2.7 µM (≈ 1.26 µg/mL) | 669 µM | 6.3 µM |  | 
2 | Cc1cc(NS(=O)(=O)c2ccc(NCc3cnc4nc(N)[nH]c(=O)c4n3)cc2)no1 | 10.9 µM (≈ 4.67 µg/mL) | 467 µM | 29 µM | 3.4 µM | 20.6 µM
3 | COc1cc(NS(=O)(=O)c2ccc(NCc3cnc4nc(N)[nH]c(=O)c4n3)cc2)nc(OC)n1 | 17.2 µM (≈ 8.35 µg/mL) | > 412 µM | 86 µM | 1.9 µM | 26.8 µM
4 | COc1ncnc(NS(=O)(=O)c2ccc(NCc3cnc4nc(N)[nH]c(=O)c4n3)cc2)c1OC | 34.3 µM (≈ 16.7 µg/mL) | > 412 µM | 172 µM | 11.5 µM | 15.2 µM
5 | Nc1nc2ncc(CNc3ccc(S(=O)(=O)Nc4ncccn4)cc3)nc2c(=O)[nH]1 | 17.1 µM (≈ 7.27 µg/mL) | > 470 µM | 78 µM | 9.4 µM | 19.3 µM
6 | COc1ncnc(NS(=O)(=O)c2ccc(NCc3cnc4nc(NC(C)=O)[nH]c(=O)c4n3)cc2)c1OC | 3.8 µM (≈ 2 µg/mL) | > 644 µM | 10.1 µM |  | 
7 | CC(=O)NS(=O)(=O)c1ccc(NCc2cnc3nc(N)[nH]c(=O)c3n2)cc1 | 136 µM (≈ 53 µg/mL) | > 514 µM | > 200 µM | 17.1 µM | 18.6 µM
8 | CC(=O)Nc1nc2ncc(CNc3ccc(S(=O)(=O)Nc4onc(C)c4C)cc3)nc2c(=O)[nH]1 | 1.5 µM (≈ 0.727 µg/mL) | 249 µM | 5.9 µM |  | 
9 | CC(=O)Nc1nc2ncc(CNc3ccc(S(=O)(=O)Nc4cc(C)on4)cc3)nc2c(=O)[nH]1 | 0.8 µM (≈ 0.376 µg/mL) | 263 µM | 1.5 µM |  | 
10 | CC(=O)Nc1nc2ncc(CNc3ccc(S(=O)(=O)c4ccc(N)cc4)cc3)nc2c(=O)[nH]1 | 25 µM (≈ 11.6 µg/mL) | > 934 µM | 50 µM |  | 
11 | COc1cc(NS(=O)(=O)c2ccc(NCc3cnc4nc(NC(C)=O)[nH]c(=O)c4n3)cc2)nc(OC)n1 | 1.6 µM (≈ 0.844 µg/mL) | 537 µM | 3.4 µM |  | 
12 | CC1(C)S[C@@H]2[C@H](NC(=O)[C@H](N)c3ccccc3)C(=O)N2[C@H]1C(=O)O [AMPICILLIN] | 1.58 µM (≈ 0.552 µg/mL) | 2 µM | 2.1 µM |  | 
13 | O=C(N[C@H](CO)[C@H](O)c1ccc([N+](=O)[O-])cc1)C(Cl)Cl [CHLORAMPHENICOL] | 8.5 µM (≈ 2.75 µg/mL) | 9.7 µM | 9.7 µM |  | 
14 | COc1cc(Cc2cnc(N)nc2N)cc(OC)c1OC [TRIMETHOPRIM] | 1.7 µM (≈ 0.494 µg/mL) | 1.4 µM | 0.7 µM |  | 
15 | CC(=O)Nc1nc2ncc(CNc3ccc(S(=O)(=O)NC(C)=O)cc3)nc2c(=O)[nH]1 | 22 µM (≈ 9.49 µg/mL) | > 934 µM | 58 µM |  | 
16 | Nc1ccc(S(=O)(=O)c2ccc(NCc3cnc4nc(N)[nH]c(=O)c4n3)cc2)cc1 | 197 µM (≈ 83.4 µg/mL) | 236 µM | 236 µM | 11.3 µM | 17.8 µM
17 | CC(=O)Nc1nc2ncc(CNc3ccc(S(=O)(=O)Nc4ncccn4)cc3)nc2c(=O)[nH]1 | 1.6 µM (≈ 0.748 µg/mL) | 666 µM | 6.2 µM |  | 
18 | Nc1nc2ncc(CNc3ccc(S(=O)(=O)Nc4ccccn4)cc3)nc2c(=O)[nH]1 | 29.5 µM (≈ 12.5 µg/mL) | > 471 µM | 98 µM | 2.5 µM | > 62.5 µM
19 | Cc1noc(NS(=O)(=O)c2ccc(NCc3cnc4nc(N)[nH]c(=O)c4n3)cc2)c1C | 28.3 µM (≈ 12.5 µg/mL) | > 412 µM | 47 µM | 8.1 µM | 22.5 µM
